Test results taken from publication PMC5351328 (Clinical and Translational Science, 2016).

Assays:
P-glycoprotein = conditions: cited from earlier work
CCR2 = CCR2 (Homo sapiens, UniProt P41597); assay: CCR2 antagonist activity: plasma CCR2 ligand; format: in vivo; conditions: across all groups, P < 0.05
Method in brief: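 Adults with mild or moderate hepatic impairment and matched controls with normal hepatic function were given an oral 150 mg tablet of the test compound over 14 days. Plasma was sampled on Day 1 (predose), Day 7 and Day 14. CCL2, CCL3 and CCL4 were measured by Luminex multiplex and CCL5 by ELISA. Medians, IQR and change from baseline were reported, with Wilcoxon tests.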

CCR2, sequence (P41597 whole entry): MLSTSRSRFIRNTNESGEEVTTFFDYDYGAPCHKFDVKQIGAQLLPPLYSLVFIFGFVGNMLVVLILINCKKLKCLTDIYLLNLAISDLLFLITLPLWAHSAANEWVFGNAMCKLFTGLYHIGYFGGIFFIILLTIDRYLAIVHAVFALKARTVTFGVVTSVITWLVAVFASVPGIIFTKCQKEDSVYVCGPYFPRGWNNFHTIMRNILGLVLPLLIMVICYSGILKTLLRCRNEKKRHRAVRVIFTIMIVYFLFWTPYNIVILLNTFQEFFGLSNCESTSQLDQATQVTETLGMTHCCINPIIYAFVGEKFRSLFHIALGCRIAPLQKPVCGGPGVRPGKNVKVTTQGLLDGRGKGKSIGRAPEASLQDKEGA

CCL2 median fold-change (CCR2; Day 7 vs Day 1 (predose)): 4.4–5.5
CCL2 median fold-change (CCR2; Day 14 vs Day 1 (predose)): 4.8–6.0
Compound: CCCCOCCOc1ccc(-c2ccc3c(c2)/C=C(/C(=O)Nc2ccc([S@@+]([O-])Cc4cncn4CCC)cc2)CCCN3CC(C)C)cc1 [cenicriviroc]
substrate of P-glycoprotein (P-glycoprotein): substrate
